From ChEMBL document CHEMBL4038263, “Flavonoids from Erythrina schliebenii” (J Nat Prod, 2017)
pEC50: −log10 of the molar value. Values after ≈ are worked out from the molar mass of the structure shown.

What was measured:
MDA-MB-231 = experiment: Cytotoxicity against human MDA-MB-231 cells; assay type: functional, cell-based
[1] = test system: Mycobacterium tuberculosis; experiment: Antimycobacterial activity against Mycobacterium tuberculosis H37Rv; assay type: functional
In short: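 Read-out is the minimum inhibitory concentration (MIC). Crude extracts are expressed in μg mL−1 and isolated constituents in μM. Isonicotinylhydrazine and rifampicin served as reference controls.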

Compound	pEC50 (MDA-MB-231)	MIC [1]
COc1ccc(-c2coc3cc(O)cc(O)c3c2=O)cc1OC	4.50	102 µM (≈ 32 µg/mL)
COc1ccc(/C=C/C(=O)c2c(O)cc(OC)c(OC)c2OC)cc1	3.54	92.9 µM (≈ 32 µg/mL)
COc1ccc(-c2coc3cc(O)cc(O)c3c2=O)cc1CC=C(C)C	4.55	36.9 µM (≈ 13 µg/mL)
COc1cc(-c2coc3cc(O)cc(O)c3c2=O)cc(OC)c1OC	4.54	93 µM (≈ 32 µg/mL)
COc1ccc([C@@H]2CC(=O)c3c(cc(OC)c(OC)c3OC)O2)cc1	3.54	92.9 µM (≈ 32 µg/mL)
COc1cc(OC)c([C@@H]2COc3cc4c(c(O)c3C2=O)C=CC(C)(C)O4)cc1OC	4.24	67.6 µM (≈ 27.9 µg/mL)
COc1c(O)cc(-c2coc3cc(O)cc(O)c3c2=O)cc1CC=C(C)C	4.11	86.9 µM (≈ 32 µg/mL)
COc1cc(-c2coc3cc(O)cc(O)c3c2=O)cc(CC=C(C)C)c1OC	4.31	77.2 µM (≈ 29.5 µg/mL)
C=C(C)/C=C/c1cc(-c2coc3cc(O)cc(O)c3c2=O)cc(O)c1OC	4.89	87.4 µM (≈ 32 µg/mL)
COc1cc(OC)c(C2COc3cc(O)cc(O)c3C2=O)cc1OC (stereo not given)	3.56	92.5 µM (≈ 32 µg/mL)
COc1cc2c(cc1CC=C(C)C)[C@@H]1Oc3cc(O)ccc3[C@@H]1CO2		90.8 µM (≈ 30.7 µg/mL)
CC1(C)C=Cc2c(cc3occ(-c4ccc(O)cc4O)c(=O)c3c2O)O1	4.77	90.9 µM (≈ 32 µg/mL)
COc1c(CC=C(C)C)cc([C@@H]2CC(=O)c3c(O)cc(O)cc3O2)cc1CC=C(C)C	4.67	49.5 µM (≈ 20.9 µg/mL)
COc1ccc(-c2cc(=O)c3c(OC)c(OC)c(OC)cc3o2)cc1	3.53	93.5 µM (≈ 32 µg/mL)
CC(C)=CCc1cc([C@@H]2CC(=O)c3c(O)cc(O)cc3O2)cc(CC=C(C)C)c1O [ABYSSINONE V]		78.3 µM (≈ 32 µg/mL)
COc1ccc([C@@H]2CC(=O)c3c(cc(OC)c(O)c3OC)O2)cc1 [HAMILTONE A]	3.70	96.9 µM (≈ 32 µg/mL)
NNC(=O)c1ccncc1 [ISONIAZID]		0.3 µM (≈ 0.0411 µg/mL)
C=C(C)[C@@H]1CC[C@]2(C)CC[C@]3(C)[C@H](CC[C@@H]4[C@@]5(C)CC[C@H](O)C(C)(C)[C@@H]5CC[C@]43C)[C@@H]12 [LUPEOL]	3.68	
CO[C@H]1/C=C/O[C@@]2(C)Oc3c(C)c(O)c4c(O)c(c(/C=N/N5CCN(C)CC5)c(O)c4c3C2=O)NC(=O)/C(C)=C\C=C\[C@H](C)[C@H](O)[C@@H](C)[C@@H](O)[C@@H](C)[C@H](OC(C)=O)[C@@H]1C [RIFAMPIN]		0.09 µM (≈ 0.0741 µg/mL)
COc1ccc(-c2cc(=O)c3c(OC)c(OC)c(OC)cc3o2)cc1OC [SINENSETIN]	3.57	85.9 µM (≈ 32 µg/mL)
